Common to all, as to format: functional
The subject of test [1] is Mycobacterium tuberculosis. Kind of test: Antitubercular activity against isoniazid-resistant Mycobacterium tuberculosis ATCC 35822 after 5 days by resazurin-based microplate assay. The note with it: ATCC 35822, 120 h. The method, boiled down: (§1)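 Mid-log cultures grown in 7H9 with glycerol, Tween-80 and ADC. Compounds in DMSO were tested two-fold from […] against ~10^5 CFU/mL, 37°C for 5 d. Resazurin was then added for a further 2 d, and fluorescence read at ex 530/em 590 with visual confirmation. MIC was the lowest concentration inhibiting 90% of growth. Final DMSO 0.625%; two-fold variation taken as assay error.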

Test [2] has as its system Mycobacterium tuberculosis. Put plainly: Antitubercular activity against ethionamide-resistant Mycobacterium tuberculosis ATCC 35830 after 5 days by resazurin-based microplate assay. To be noted: ATCC 35830, 120 h. The method, boiled down: as §1
Test [3] concerns Mycobacterium tuberculosis. Put plainly: Antitubercular activity against ethambutol-resistant Mycobacterium tuberculosis ATCC 35837 after 5 days by resazurin-based microplate assay. The note with it: ATCC 35837, 120 h. Summed up:
as §1

For test [4], the system named is Mycobacterium tuberculosis. Put plainly: Antitubercular activity against kanamycin-resistant Mycobacterium tuberculosis ATCC 35827 after 5 days by resazurin-based microplate assay. The note with it: ATCC 35827, 120 h. The method, boiled down: as §1
Test [5] has as its system Mycobacterium tuberculosis. Kind of test: Antitubercular activity against streptomycin-resistant Mycobacterium tuberculosis ATCC 35820 after 5 days by resazurin-based microplate assay. The note with it: ATCC 35820, 120 h. The method, boiled down: as §1

Converted amounts (≈) assume the structure as drawn.

In the case of `[O-][n+]1nc(N2CCCCC2)[n+]([O-])c2cc3c(cc21)CCC3`, the MIC90 in test [1] was 0.15 µg/mL (≈ 0.524 µM); in test [2], 0.31 µg/mL (≈ 1.08 µM); in test [3] it was 0.31 µg/mL (≈ 1.08 µM); in test [4] it was 0.31 µg/mL (≈ 1.08 µM); in test [5], 0.15 µg/mL (≈ 0.524 µM).

For `CCNc1n[n+]([O-])c2cc(C)c(OC)cc2[n+]1[O-]`, the MIC90 in test [1], in test [2], in test [3], in test [4] and in test [5] was 1.2 µg/mL (≈ 4.8 µM) in each case.

`CN(C)c1n[n+]([O-])c2cc3c(cc2[n+]1[O-])CCC3`: the MIC90 in test [1] was < 0.07 µg/mL; in test [2], 0.15 µg/mL (≈ 0.609 µM); in test [3], 0.31 µg/mL (≈ 1.26 µM); in test [4], 0.31 µg/mL (≈ 1.26 µM); in test [5], < 0.07 µg/mL.

For the compound `CN(CCc1ccccc1)c1n[n+]([O-])c2cc3c(cc2[n+]1[O-])CCC3`, the MIC90 in test [1] was 0.07 µg/mL (≈ 0.208 µM); in test [2], 0.15 µg/mL (≈ 0.446 µM); in test [3] it was 0.31 µg/mL (≈ 0.922 µM); in test [4], 0.15 µg/mL (≈ 0.446 µM); in test [5] it was < 0.07 µg/mL.

Consider `CCNc1n[n+]([O-])c2ccccc2[n+]1[O-]`, for which the MIC90 in test [1], in test [2], in test [3], in test [4] and in test [5] was 1.2 µg/mL (≈ 5.82 µM) each time.

In the case of `CCNc1n[n+]([O-])c2cc3c(cc2[n+]1[O-])CCC3`, the MIC90 in test [1] was found to be 1.2 µg/mL (≈ 4.87 µM); in test [2], 1.2 µg/mL (≈ 4.87 µM); in test [3], 1.2 µg/mL (≈ 4.87 µM); in test [4] it was 1.2 µg/mL (≈ 4.87 µM); in test [5], 0.63 µg/mL (≈ 2.56 µM).

As to `CN(Cc1ccccc1)c1n[n+]([O-])c2cc3c(cc2[n+]1[O-])CCC3`, the MIC90 is < 0.07 µg/mL in test [1]; 0.07 µg/mL (≈ 0.217 µM) in test [2]; 0.15 µg/mL (≈ 0.465 µM) in test [3]; 0.15 µg/mL (≈ 0.465 µM) in test [4]; < 0.07 µg/mL in test [5].

With `[O-][n+]1nc(N2CCCC2)[n+]([O-])c2ccccc21`, the MIC90 in test [1] amounted to 0.31 µg/mL (≈ 1.33 µM); in test [2] it was 0.31 µg/mL (≈ 1.33 µM); in test [3] it was 0.31 µg/mL (≈ 1.33 µM); in test [4] it was 0.31 µg/mL (≈ 1.33 µM); in test [5] it was 0.02 µg/mL (≈ 0.0861 µM).

Take `[O-][n+]1nc(N2CCCC2)[n+]([O-])c2cc3c(cc21)CCC3`: the MIC90 in test [1] was 0.31 µg/mL (≈ 1.14 µM); in test [2] it was 0.62 µg/mL (≈ 2.28 µM); in test [3] it was 0.62 µg/mL (≈ 2.28 µM); in test [4] it was 0.63 µg/mL (≈ 2.31 µM); in test [5], 0.16 µg/mL (≈ 0.588 µM).

On to `CC(C)(C)Nc1n[n+]([O-])c2ccccc2[n+]1[O-]`, for which the MIC90 is 2.5 µg/mL (≈ 10.7 µM) in test [1]; 1.2 µg/mL (≈ 5.12 µM) in test [2]; 2.5 µg/mL (≈ 10.7 µM) in test [3]; 2.5 µg/mL (≈ 10.7 µM) in test [4]; 1.2 µg/mL (≈ 5.12 µM) in test [5].

For the compound `CCNc1n[n+]([O-])c2cccc(C)c2[n+]1[O-]`, the MIC90 in test [1] was 0.62 µg/mL (≈ 2.82 µM); in test [2] it was 0.31 µg/mL (≈ 1.41 µM); in test [3], 0.62 µg/mL (≈ 2.82 µM); in test [4] it was 0.62 µg/mL (≈ 2.82 µM); in test [5] it was 0.16 µg/mL (≈ 0.727 µM).

For `CC1CCCCN1c1n[n+]([O-])c2cc3c(cc2[n+]1[O-])CCC3` (stereo not given), the MIC90 in test [1] amounted to 0.31 µg/mL (≈ 1.03 µM); in test [2], 0.31 µg/mL (≈ 1.03 µM); in test [3], 0.62 µg/mL (≈ 2.06 µM); in test [4], 0.62 µg/mL (≈ 2.06 µM); in test [5], 0.31 µg/mL (≈ 1.03 µM).

In the case of `[O-][n+]1nc(NC2CCC2)[n+]([O-])c2cc3c(cc21)CCC3`, the MIC90 in test [1] worked out at 1.2 µg/mL (≈ 4.41 µM); in test [2] it was 0.62 µg/mL (≈ 2.28 µM); in test [3], 0.62 µg/mL (≈ 2.28 µM); in test [4], 1.2 µg/mL (≈ 4.41 µM); in test [5], 0.31 µg/mL (≈ 1.14 µM).
